Compounds with a hit are over-represented: about 3.5% of the library has one in this group of screens.
PAFAH1B2 FP inh – inhibitors of human PAFAH1B2 | 340,000 tested, 1.2% active | P68402 | inhibition, % at 3.39 µM | recombinant PAFAH1B2, FP-rhodamine activity probe, fluorescence polarization | AID 492953;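 active means inhibition above the mean of all tested compounds plus 3 SD, cut at about 24% in these data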
Target sequence (P68402 whole entry, looked up): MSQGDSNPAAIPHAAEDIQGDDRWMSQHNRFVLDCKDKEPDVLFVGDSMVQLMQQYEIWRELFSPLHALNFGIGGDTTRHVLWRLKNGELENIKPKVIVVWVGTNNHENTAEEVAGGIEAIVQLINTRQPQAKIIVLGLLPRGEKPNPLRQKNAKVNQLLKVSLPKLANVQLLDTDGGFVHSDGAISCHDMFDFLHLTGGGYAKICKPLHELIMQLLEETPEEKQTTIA
PAFAH2 FP inh – inhibitors of human PAFAH2. 340,000 tested, 0.99% active. recombinant PAFAH2, FP-rhodamine activity probe, fluorescence polarization. inhibition, % at 3.39 µM;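 active means inhibition above the mean over all tested compounds plus 3 SD, cut at about 30% in these data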;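 further: inhibitors block probe labeling of enzyme so polarization drops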
PAFAH1B3 inh – blocks human PAF acetylhydrolase 1B catalytic subunit 3; recombinant PAFAH1B3, FP-rhodamine probe, fluorescence polarization; inhibition, % at 3.39 µM; 340,000 tested, 0.28% active; AID 492972;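 active means inhibition above the screen-wide average of all tested compounds plus 3 SD, cut at about 25% in these data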
Target sequence (Q15102 whole entry, looked up): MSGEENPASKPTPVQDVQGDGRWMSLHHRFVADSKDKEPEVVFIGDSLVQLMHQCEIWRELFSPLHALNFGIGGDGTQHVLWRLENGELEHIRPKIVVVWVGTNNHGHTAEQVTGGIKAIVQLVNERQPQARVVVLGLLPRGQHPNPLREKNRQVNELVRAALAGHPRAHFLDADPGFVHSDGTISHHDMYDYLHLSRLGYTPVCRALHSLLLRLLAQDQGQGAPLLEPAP
Apaf-1 inh – inhibitors of human Apaf-1 apoptosome. O14727. reconstituted apoptosome caspase-3 activity, DEVD-Rh110 fluorescence. inhibition, % at 20 µM. 330,000 tested, 0.71% active; active means inhibition of at least 40% at 20 µM
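Material: reconstituted apoptosome with Apaf-1, cytochrome c, caspase-9, procaspase-3, dATP / Buffer or medium: pH 7.5 Hepes buffer with CHAPS, BSA, DTT / Also added: cytochrome c with DEVD-Rh110 / Schedule: compound with Apaf-1, dATP, procaspase-3 30 min, then 50 min reaction, room temperature / Technique: rhodamine 110 fluorescence at Ex 480/Em 540 nm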
PREPL inhibitor – human PREPL enzyme inhibition. 320,000 tested, 0.68% active. Q4J6C6. inhibition, % at 5.96 µM. recombinant PREPL, fluorescence polarization activity-based probe
pPAFAH FP inh – inhibitors of human plasma PAF acetylhydrolase (pPAFAH) | Q13093 | 330,000 tested, 1.5% active | recombinant pPAFAH, FP-rhodamine probe fluorescence polarization | AID 463082 | inhibition, % at 3.39 µM;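 active means inhibition above the mean inhibition across the screen plus 3 SD, cut at about 25% in these data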;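 further: inhibitors block binding of the rhodamine activity-based probe so polarization drops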
PREPL inh cf – confirmation of human PREPL enzyme inhibitors | shares compounds with PREPL inhibitor | recombinant PREPL, fluorescence polarization activity probe | inhibition, % at 5.96 µM | 2,000 tested, 67% active
Large screens that a line does not name were inactive (follow-up assays come after a bar, where shown). Unless noted, no stated cut-off is given here; in the data, active means inhibition above about 43%; inactive means the rest.

CC1CCC(NC(=O)N(CCCl)N=O)CC1 (centres undefined)	none
CCOc1ccc(Nc2c3ccccc3nc3ccccc23)cc1	PREPL inhibitor 55.8 | PREPL inh cf 59.6
Oc1sc(C=Nc2ccc(F)cc2)c2ccccc12	PREPL inhibitor 51.0 | PREPL inh cf 51.0
O=C(Nc1ccc(Oc2ccc(NC(=O)C3CCCO3)cc2)cc1)C1CCCO1 (centres undefined)	none
CCCCn1c(=O)[nH]c(=O)c2c1nc(COC(=O)c1c(C)noc1C)n2CCC	none
Brc1ccc(C=Nc2ccc(Nc3ccccc3)cc2)s1	PREPL inhibitor 99 (no result: Apaf-1 inh) | PREPL inh cf inactive
C#CCn1cc(/C=N/Nc2nc3ccccc3[nH]2)c2ccccc21	PREPL inhibitor 55, pPAFAH FP inh 29 | PREPL inh cf 63
Nc1cc([N+](=O)[O-])ccc1N1C(=O)CCCC1=O	none
Cc1ccc(C(=O)CSc2nc(-c3ccccc3)ccc2C#N)cc1	none
COc1cc2c(C#N)c(N3CCN(C)CC3)nc(N)c2c(N)n1	PREPL inhibitor 45 | PREPL inh cf inactive
COc1cccc(NC(=O)CCS(=O)(=O)c2ccc3c(c2)oc(=O)n3C)c1	none
Cc1cc(C)nc(SCC(=O)N/N=C/c2cccn2-c2cccc(C(F)(F)F)c2)n1	none
C[N+](C)(C)c1ccc(/C=N/Nc2nc(Cl)c(C#N)c(Cl)c2Cl)cc1	PREPL inhibitor 55.9 (no result: Apaf-1 inh) | PREPL inh cf inactive
Cc1cccc(OCC(=O)Nc2ccc(N3CCN(C(=O)c4ccco4)CC3)cc2)c1	PREPL inhibitor 55 | PREPL inh cf 50
c1ccc(-c2nc(NCc3ccco3)c3ccccc3n2)nc1	PREPL inhibitor 47 | PREPL inh cf 47
COc1ccc(C(=O)NC23CC4CC(CC(C4)C2)C3)cc1	none
CC(C)(C)n1cnc2cc(NCc3ccc(Br)cc3)ccc21	PAFAH1B2 FP inh 33.6, PREPL inhibitor 53.6 | PREPL inh cf 63.0
CCc1ccc(CNc2ccc3c(c2)ncn3C(C)(C)C)cc1	PREPL inhibitor 47.5 | PREPL inh cf 50.3
Cc1ccc(OCC(=O)Nc2ccc(N3CCN(C(=O)c4ccco4)CC3)cc2)cc1C	PREPL inhibitor 52 | PREPL inh cf 57
Cc1cccc(OC(C)C(=O)Nc2ccc(N3CCCCC3)cc2)c1 (centres undefined)	PREPL inhibitor 44 | PREPL inh cf 44
CC(=O)c1ccc(NC(=O)COC(=O)c2ccccc2Sc2ccccc2C#N)cc1	none
CCc1ccc(OCC(=O)Nc2ccc(N3CCN(C(=O)c4ccccc4)CC3)cc2)cc1	PREPL inhibitor 58.1 | PREPL inh cf 56.4
C[C@@H]1NC(=O)[C@H](CCCN=C(N)N)NC(=O)c2cc([N+](=O)[O-])cc(I)c2NCCC[C@@H](C(N)=O)NC1=O	PREPL inhibitor 43.4 | PREPL inh cf inactive
Cc1ccc2nc(-c3ccccn3)c(NC3CCCC3)n2c1	PREPL inhibitor 64 | PREPL inh cf 70
COc1ccc2nc(N(CCN(C)C)C(=O)c3ccc(C(=O)c4ccccc4)cc3)sc2c1	none
CCN(c1ccccc1)S(=O)(=O)c1ccc(Cl)c(C(=O)OCC(=O)NC(=O)C(C)C)c1	none
O=C1CCC(c2ccccc2)N1c1ccccc1 (centres undefined)	none (no result: Apaf-1 inh, PREPL inhibitor, pPAFAH FP inh)
Cc1nc(-c2ccc(F)cc2)c(CC(=O)N(C)CC(=O)Nc2ccc(Cl)c(C(F)(F)F)c2)s1	none (no result: Apaf-1 inh, PREPL inhibitor, pPAFAH FP inh)
COc1ccc(C(=O)Nc2ccc(S(=O)(=O)N3CCCCC3)cc2)cc1OC	none
CCc1c(C)nc2cc(-c3ccc(OC)c(OC)c3)nn2c1N1CCCC1	PREPL inhibitor 45 | PREPL inh cf inactive
Cc1ccc(-c2cnc(SCCNC(=O)c3ccco3)[nH]2)cc1	none
CC(OC(=O)C1=COCCO1)C(=O)NC1(C#N)CCCCC1 (centres undefined)	none
CCC(=O)N1CCN(c2ccc(NC(=O)COc3cccc(C)c3C)cc2)CC1	PREPL inhibitor 52.6 | PREPL inh cf 55.6
CCN(CC)c1ccc(CNc2ccc3c(c2)ncn3C(C)(C)C)cc1	PREPL inhibitor 47.6 | PREPL inh cf inactive
O=[N+]([O-])c1ccccc1N/N=C\c1ccccc1Cl	none

Source: PubChem
